The values below come from ChEMBL document CHEMBL3108721, “4,4'-Unsymmetrically substituted 3,3'-biphenyl alpha helical proteomimetics as potential coactivator binding inhibitors” (Bioorg Med Chem, 2014).

Data set [1] deals with T1, Estrogen receptor (Homo sapiens) (UniProt P03372).
T1 sequence (whole entry): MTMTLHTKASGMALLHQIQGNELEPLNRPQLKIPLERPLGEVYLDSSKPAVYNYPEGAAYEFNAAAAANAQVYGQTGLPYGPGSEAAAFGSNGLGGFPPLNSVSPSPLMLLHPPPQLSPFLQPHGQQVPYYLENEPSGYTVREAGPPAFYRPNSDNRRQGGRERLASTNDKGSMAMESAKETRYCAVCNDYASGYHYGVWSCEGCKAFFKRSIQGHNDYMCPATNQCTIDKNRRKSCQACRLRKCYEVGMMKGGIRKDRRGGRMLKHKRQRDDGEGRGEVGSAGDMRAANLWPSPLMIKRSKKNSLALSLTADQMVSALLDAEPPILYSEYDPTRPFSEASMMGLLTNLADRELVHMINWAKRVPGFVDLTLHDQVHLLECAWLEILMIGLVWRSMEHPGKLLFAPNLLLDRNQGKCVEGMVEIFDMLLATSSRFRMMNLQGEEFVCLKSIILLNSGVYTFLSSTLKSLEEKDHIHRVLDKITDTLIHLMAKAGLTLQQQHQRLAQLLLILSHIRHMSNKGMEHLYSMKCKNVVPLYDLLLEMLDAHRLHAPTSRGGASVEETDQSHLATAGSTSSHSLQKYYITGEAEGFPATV
The data set can be described thus: Inhibition of ER-alpha (unknown origin) transcriptional activity expressed in ER-negative human SKBR3 cells coexpressing ERE assessed as change in reporter gene activity after 40 hrs in presence of estradiol relative to control. The data set is classed as cell-based. The arrangement: concentration or dose not given beside the values. Particulars: SK-BR-3. The method, boiled down:
(§1)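 ER-negative SKBR3 cells cotransfected with 3xERE-TATA-luciferase, RST7-ERα and pCMV-β-gal for normalization. […] Scored as >50% decrease or increase at <20, 20–50 or >50 μM, or <20% change. 4-hydroxytamoxifen as antagonist control. Cell death above 50 μM flagged.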
(A reporter such as luciferase makes a cellular process visible.)

Data set [2] deals with T1, Estrogen receptor (Homo sapiens). Kind of data set: Competitive inhibition of ER-alpha (unknown origin)-GRIP1 interaction expressed in human HepG2 cells assessed as decrease in reporter gene activity at less than 20 uM after 40 hrs relative to control. Also noted: scale not given: the % may be the effect or the level left.
The target is the same in data set [3]. Kind of data set: Competitive inhibition of ER-alpha (unknown origin)-GRIP1 interaction expressed in human HepG2 cells assessed as change in reporter gene activity after 40 hrs in presence of estradiol relative to control. In kind it is cell-based. Also noted: concentration or dose not given beside the values. The method, boiled down: (§2)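 HepG2 cells transfected with VP16-ERα, Gal4-DBD-fused GRIP1 LxxLL2 peptide and 5xGal4Luc3 reporter. […] Scored as >50% decrease or increase at <20, 20–50 or >50 μM, or <20% change. 4-hydroxytamoxifen as antagonist control. Cell death and precipitation flagged.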

For data set [4] the target is unchanged. Kind of data set: Inhibition of ER-alpha (unknown origin) transcriptional activity expressed in ER-negative human SKBR3 cells coexpressing ERE assessed as increase in reporter gene activity at 20 to 50 uM after 40 hrs relative to control. In kind it is cell-based. Also noted: scale not given: the % may be the effect or the level left. Particulars: SK-BR-3. The procedure, abridged:
as §1

Data set [5] shares this target. The data set can be described thus: Competitive inhibition of ER-alpha (unknown origin)-GRIP1 interaction expressed in human HepG2 cells assessed as decrease in reporter gene activity at <20 uM after 40 hrs relative to control. The data set is classed as cell-based. The arrangement: scale not given: the % may be the effect or the level left. The procedure, abridged: as §2

The target in another data set is T2, Estrogen receptor (Homo sapiens, UniProt P03372).
T2 sequence (P03372 whole entry): T1 sequence (whole entry)
Kind of data set: Mixed-type inhibition of ER-alpha (unknown origin) expressed in ER-negative human SKBR3 cells coexpressing ERE using estradiol as substrate. In kind it is cell-based, SK-BR-3.

For data set [6], the target named is T1, Estrogen receptor (Homo sapiens). The data set can be described thus: Inhibition of ER-alpha (unknown origin) transcriptional activity expressed in ER-negative human SKBR3 cells coexpressing ERE assessed as decrease in reporter gene activity at <20 uM after 40 hrs in presence of estradiol relative to control. The following applies: SK-BR-3. The arrangement: scale not given: the % may be the effect or the level left. In kind it is cell-based. The procedure, abridged: as §1

Data set [7] has the same target. Kind of data set: Competitive inhibition of ER-alpha (unknown origin)-GRIP1 interaction expressed in human HepG2 cells assessed as decrease in reporter gene activity at <20 uM after 40 hrs in presence of estradiol relative to control. The data set is classed as cell-based. Also noted: scale not given: the % may be the effect or the level left. The procedure, abridged: as §2

Data set [8] has the same target. Kind of data set: Inhibition of ER-alpha (unknown origin) transcriptional activity expressed in ER-negative human SKBR3 cells coexpressing ERE assessed as decrease in reporter gene activity at <20 uM after 40 hrs relative to control. The following applies: SK-BR-3. The arrangement: scale not given: the % may be the effect or the level left. In kind it is cell-based. The procedure, abridged:
as §1

The subject of data set [9] is HepG2. The data set can be described thus: Cytotoxicity against human HepG2 cells expressing ER-alpha coexpressing GRIP1 assessed as cell death at >50 uM. The data set is classed as cell-based. The procedure, abridged:
as §2

Data set [10] has as its target T1, Estrogen receptor (Homo sapiens). The data set can be described thus: Competitive inhibition of ER-alpha (unknown origin)-GRIP1 interaction expressed in human HepG2 cells assessed as decrease in reporter gene activity at >50 uM after 40 hrs relative to control. The data set is classed as cell-based. Also noted: scale not given: the % may be the effect or the level left. The procedure, abridged:
as §2

Data set [11] has the same target. The data set can be described thus: Inhibition of ER-alpha (unknown origin) transcriptional activity expressed in ER-negative human SKBR3 cells coexpressing ERE assessed as change in reporter gene activity after 40 hrs relative to control. The arrangement: concentration or dose not given beside the values. The data set is classed as cell-based. Particulars: SK-BR-3. The procedure, abridged:
as §1

Data set [12] concerns HepG2. The data set can be described thus: Cytotoxicity against human HepG2 cells expressing ER-alpha coexpressing GRIP1 assessed as cell death at >50 uM in presence of estradiol. In kind it is cell-based. The procedure, abridged:
as §2

By IC50 is commonly meant the point on the concentration scale where inhibition reaches its midpoint.

Consider `CCOC(=O)COc1ccc(-c2ccc(OCCN(C)C)c(CC3CCCCC3)c2)cc1`, for which the Activity in data set [1] was less than 20%; in data set [2], more than 50%; in data set [3], less than 20%; in data set [4], more than 50%.
In the case of `CCOC(=O)COc1ccc(-c2ccc(OCCN(C)C)cc2)cc1CC1CCCCC1`, the Activity in [5], in data set [6], in data set [7] and in data set [8] was more than 50% in each case. On Estrogen receptor, the IC50 amounted to 12.7 µM.
As to `CCOC(=O)COc1ccc(-c2ccc(OCCN(C)C)cc2)cc1Cc1ccc(-c2ccccc2)cc1`, the Activity result is “Toxic” in the data set on HepG2 [9]; less than 20% in data set [1]; less than 20% in data set [3]; more than 50% in [10]; less than 20% in data set [11]; “Toxic” in the data set on HepG2 [12].
